Bioassay records: PubChem, several laboratories
AI-2 QS modul – Vibrio harveyi AI-2 quorum sensing modulation; Vibrio harveyi JMH597 AI-2 luminescence/OD600 ratio, 9 h; hits give low values; strain lacks LuxN and CqsS sensors; 0 = neutral-control median; activity change, % at 7.5 µM; 300,000 compounds, 0.4% hits; AID 2094; in the data active means activity change below about -75%, passing the limit was not always enough;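 further: luminescence divided by OD600 gain over 9 h not by final OD600 alone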
MC4R antagonist – antagonists of human melanocortin 4 receptor (MC4R). inhibition, % at 6.5 µM. P32245. MC4R-expressing cells, MTII-stimulated cAMP, LANCE TR-FRET. AID 540295. 360,000 compounds, 0.48% hits;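 active means inhibition above its plate's cutoff, the mean of tested wells on that plate plus 3 SD, cut at about 29% in these data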;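 further: 0% = Melanotan II alone and 100% = Melanotan II plus saturating MCL0020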
Target sequence (P32245 whole entry, looked up): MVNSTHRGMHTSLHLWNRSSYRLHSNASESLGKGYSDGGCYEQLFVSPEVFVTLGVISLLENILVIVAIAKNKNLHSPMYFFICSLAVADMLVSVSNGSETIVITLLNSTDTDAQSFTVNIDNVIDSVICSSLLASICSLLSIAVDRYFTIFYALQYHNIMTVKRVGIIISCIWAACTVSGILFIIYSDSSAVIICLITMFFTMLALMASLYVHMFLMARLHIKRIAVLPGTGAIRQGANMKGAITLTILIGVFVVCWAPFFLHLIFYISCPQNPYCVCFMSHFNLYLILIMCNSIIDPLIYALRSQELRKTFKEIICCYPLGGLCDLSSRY
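Material – human MC4R-expressing U2OS cells · Repeats – no replicates · Detection – TR-FRET with Eu-cAMP and labeled anti-cAMP, 671 nm · Times – compound 30 min, challenge 1 h, detection 1 h · Compound – single nominal compound dose of 6.5 µM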
NTR1 ag – activates human neurotensin receptor 1; P30989; 330,000 compounds, 0.17% hits; activation, % at 20 µM; NTR1-U2OS beta-arrestin-GFP spot imaging, agonist mode;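 active means activation at or above 40% of the spot to cytoplasm intensity ratio, with at least 20 cells analyzed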;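 further: 0% = DMSO without peptide and 100% = 100 nM NTR1 peptide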
MC4R barr agon – activates human MC4R beta-arrestin recruitment. 360,000 compounds, 0.98% hits. activation, % at 8.9 µM. P32245. U2OS MC4R beta-arrestin complementation, luminescence; percent of melanotan II response, DMSO zero;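 active means activation above a per-plate cutoff, the mean activation of sample wells on that plate plus 3 SD, cut at about 8% in these data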
NTR1 ag confirm – NTR1 (human) agonism, confirmed. activation, % at 20 µM. AID 504550. 480 compounds, 38% hits. shares compounds with NTR1 ag. NTR1-U2OS beta-arrestin-GFP translocation imaging;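 active means mean activation at 20 µM of at least 40%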;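 further: 0% = DMSO without peptide and 100% = 100 nM NTR1 peptide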
Numbers without * were called inactive; u = inconclusive; x = no result shown. Most compounds without a hit are left out; they make up all but 1.8% or so of the library.

SMILES	AI-2 QS modul	MC4R antagonist	NTR1 ag	MC4R barr agon	NTR1 ag confirm
CN(c1ccccc1)c1nc(N)c([N+](=O)[O-])c(NCc2ccccc2)n1	10.1	-1.9	19.1	1.6	x
O=C1Nc2ccc(Br)cc2/C1=C/C1CC=CCC1 (stereo not given)	4.6	6.5	42.1*	2.8	8.7
O=[N+]([O-])c1cc(C(F)(F)F)ccc1NCCNC(=S)Nc1ccc(Cl)cc1	10.3	5.0	41.1*	-2.1	16.6
Cc1cccc(Nc2nc(N)c([N+](=O)[O-])c(N3CC(C)CC(C)C3)n2)c1 (stereo not given)	29.1	26.7	45.8*	0.5	36.0
CC(=O)c1cccc(Nc2nc(-c3sc(C)nc3C)cs2)c1	9.5	9.9	53.6*	0.8	24.4
O=C(CSc1ccc(Cl)cc1)Nc1cccc(-c2nc3ncccc3o2)c1	4.0	10.9	52.1*	-0.9	33.0
CCC1=NN(C(=O)CCc2ccccc2)C(O)(C(F)(F)F)C1 (stereo not given)	4.1	-0.2	-1.0	0.1	x
CC1(C(=O)NS(=O)(=O)Cc2ccccc2C(F)(F)F)CCN1C(=O)Cc1ccsc1 (stereo not given)	x	14.8	x	-0.9	x
O=C(CSc1nnc(-c2ccc(Br)cc2)o1)Nc1cccc(C(=O)O)c1	11.6	13.9	-0.2	-1.3	x
CC(NCC(O)COCCC12CC3CC(CC(C3)C1)C2)c1ccccc1 (stereo not given)	14.2	-1.2	46.3*	6.4	69.2*
O=C(Nc1ccc(-c2noc(-c3cccs3)n2)cc1)c1cccnc1	17.8	9.4	46.8*	4.6	8.6
O=C(/C(=C/c1ccc(Cl)cc1)c1nc2ccccc2[nH]1)c1cccs1	22.7	8.7	53.5*	-1.7	62.5*
COC(=O)Cn1ccc2cc(S(=O)(=O)N3CCCCC3)ccc21	24.3	15.9	-1.5	-1.6	x
Cc1cn([C@H]2C[C@H](O)[C@@H](CCC(=O)NCc3ccc(N(C)C)cc3)O2)c(=O)[nH]c1=O	x	16.6	x	1.9	x
O=C(CSc1nc(-c2ccco2)cc(C(F)(F)F)n1)Nc1ccc2c(c1)CCC2	23.8	-9.8	4.4	2.7	x
Cc1ccc(OCC(=O)NNc2c3ccccc3nc3ccccc23)cc1	0.2	-4.0	47.4*	0.9	20.3
COc1ccc(NC(=O)COc2nsnc2N2CCCCC2)cc1	16.5	7.2	-1.0	0.5	x
CCOc1ccc(C(C(=O)NCC2CCCO2)N(C(=O)c2snc(C(N)=O)c2N)c2ccc(F)cc2)cc1 (stereo not given)	14.6	15.3	44.5*	-2.1	4.2
COc1ccc(Nc2cc(C)nc(NCc3ccccc3)n2)cc1	-52.1	2.5	10.8	0.7	x
Cc1ccc2nc(-c3ccc(NC(=O)CSc4nccc(=O)[nH]4)cc3)sc2c1	15.4	3.5	2.7	-2.8	x
COc1cccc(C(C[N+](=O)[O-])c2c(C)[nH]n(-c3ccccc3)c2=O)c1 (stereo not given)	u	9.7	50.6*	-2.8	4.3
Cc1cccc(NC(=O)c2nc[nH]c2C(=O)N[C@@H](C)c2ccccc2)c1	x	7.5	50.5*	0.1	37.5
CS(=O)(=O)N(CC(=O)NC1CCCCC1)Cc1ccc(F)cc1	10.0	18.8	-0.2	-1.5	x
O=C(OCc1ccc(COC(=O)c2ccc(O)cc2)cc1)c1ccc(O)cc1	10.4	10.3	45.6*	3.9	-1.3
CCOc1ccccc1C(=O)Nc1ccc2c(c1)C(=O)NC2=O	17.2	-3.8	0.0	-1.6	x
SMILES	AI-2 QS modul	MC4R antagonist	NTR1 ag	MC4R barr agon	NTR1 ag confirm
COc1cccc(NC(=O)CN(C)C(=O)c2cc(-c3ccc(F)cc3)nc3ccccc23)c1	-0.1	5.6	7.6	-2.0	x
NC(=O)CSc1nnc(NC(=O)C23CC4CC(CC(C4)C2)C3)s1	28.7	-0.7	2.5	-0.2	x
O=C(C1CCN(S(=O)(=O)c2ccc(Cl)cc2)CC1)N1CCN(c2ccccn2)CC1	x	2.2	-1.9	-0.9	x
COc1ccc(Nc2nc(N)c([N+](=O)[O-])c(NC3CCCCC3)n2)cc1	21.2	17.5	45.9*	2.7	15.0
CCn1c(C)nc2cc(C(=O)NN=C(C)c3ccc(C#N)cc3)ccc21	x	-0.2	-0.4	-1.5	x
COc1ccccc1CNC(=O)CN1C(=O)NC(C)(c2ccc(C)cc2)C1=O (stereo not given)	-1.7	1.7	47.0*	0.9	-1.8
C=C(C)COc1ccc(-c2ncncc2-c2ccc(Br)cc2)c(O)c1	25.0	-2.6	11.3	-1.2	x
CC(C)Cn1c(O)c(/C=C2\C=NN=C2c2ccccc2)sc1=S	14.7	9.3	59.1*	1.9	60.8*
Cc1cc2c3c(c1)C(C)(c1ccccc1)CC(C)(C)N3C(=O)C21C(C#N)=C(N)OC2=C1C(=O)CC(C)(C)C2 (stereo not given)	21.0	3.1	40.4*	-1.2	41.9*
O=C(Nc1ccccc1)C1CC2CCC1C2 (stereo not given)	6.4	14.2	1.0	0.4	x
O=C(CN1C(=O)C2CC=CCC2C1=O)NCC(=O)Nc1ccc(F)c(F)c1 (stereo not given)	x	-0.2	1.6	-3.9	x
CC(C)Cn1c(N)c(C(=O)CSc2cc(Cl)ccc2Cl)c(=O)n(C)c1=O	16.9	x	47.7*	x	47.1*
Cc1cc(Br)c2c(c1)/C(=C/C(=O)c1cccs1)C(=O)N2	16.0	-1.6	62.6*	6.2	41.4*
Cc1ccc[n+](CC(=O)Nc2ccc([N+](=O)[O-])cc2)c1	-0.2	4.3	-0.6	-2.9	x
COc1ccc(-n2nnnc2SCC(=O)c2cccc(OC)c2)cc1	2.7	19.6	3.1	1.3	x
COc1ccc(CCNC(=O)c2cc3c(=O)n4cccc(C)c4nc3n(Cc3ccco3)c2=N)cc1OC	0.4	-36.9	41.5*	-3.3	11.5
O=C(c1ccc(S(=O)(=O)NCc2ccco2)cc1)N1CCN(c2ccc(F)cc2)CC1	x	-4.4	0.6	-0.8	x
CCCCc1nc2cc(C(=O)N3CCN(c4cnccn4)CC3)ccc2o1	x	1.8	0.2	-1.1	x
COC(=O)c1cc(=O)n(Cc2cccs2)c(=Nc2ccc(F)cc2)s1	16.3	19.0	41.7*	1.2	36.1
CSc1nc(N)nc(SCC(=O)C23CC4CC(CC(C4)C2)C3)c1C#N	39.4	-12.5	44.8*	1.4	13.2
O=C(Cc1ccc(Cl)cc1)Nc1ccc(Br)cc1	-29.9	1.4	2.4	1.8	x
COC(=O)c1cc(=O)n(-c2ccc(F)cc2)c(=Nc2ccc(F)cc2)s1	39.7	16.6	50.1*	0.3	51.7*
COc1cc(/C=N/Nc2nc(-c3ccc(S(=O)(=O)N(C)C)cc3)cs2)ccc1O	33.8	10.6	70.5*	3.8	79.2*
O=C(Cc1ccc(Cl)cc1)NC(=S)Nc1ccccc1N1CCOCC1	x	1.8	44.6*	-2.1	15.6
C/C(=N\NC(=O)c1ccc(C)cc1C)c1ccc2c(c1)Nc1ccccc1S2	12.7	13.1	42.8*	1.3	33.3
COc1ccc(C2CC(c3cccs3)=NN2C(=O)CCl)cc1OC (stereo not given)	-5.5	10.2	2.6	3.6	x
